Assay results: ChEMBL document CHEMBL1127498, “Synthesis and DNA-sequence selectivity of a series of mono- and difunctional 9-aminoacridine nitrogen mustards” (J Med Chem, 1994)
Values belong to the compound of their own block, whether it stands above or below them.

System: HT-29
Assay: Concentration required to inhibit colony formation by 50% in human colon carcinoma HT-29 cells
Format: functional, cell-based
Summary of the method: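 HT-29 cells grown in Eagle's MEM with 15% heat-inactivated FBS. Exponential-phase cells (2 × 10⁵/mL) plated, treated 16-20 h later with a range of drug concentrations for 30 min at 37 °C in medium with 1% serum. Washed twice, trypsinized, replated in triplicate at 10^2, 10^3, 10^4 cells/25-cm² flask for colony counts. At least two independent experiments; untreated plating efficiency 40-65%.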

Structure (SMILES): COc1ccc2nc3ccccc3c(NCCCCN(CCCl)CCCl)c2c1
IC50: 10 nM

Structure (SMILES): CCN(CCCl)CCCCCCNc1c2ccccc2nc2ccc(OC)cc12
IC50: 750 nM

IC50: 55000 nM
Structure (SMILES): CCN(CC)CCCC(C)Nc1c2ccc(Cl)cc2nc2ccc(OC)cc12 (stereo unspecified) [QUINACRINE]

Structure (SMILES): COc1ccc2nc3ccccc3c(NCCCCCN(CCCl)CCCl)c2c1
IC50: 30 nM

Structure (SMILES): COc1ccc2nc3ccccc3c(NCCCN(CCCl)CCCl)c2c1
IC50: 20 nM

Structure (SMILES): CCN(CCCl)CCCCCNc1c2ccccc2nc2ccc(OC)cc12
IC50: 700 nM

Structure (SMILES): COc1ccc2nc3ccccc3c(NCCN(CCCl)CCCl)c2c1
IC50: 110 nM

Structure (SMILES): COc1ccc2nc3ccccc3c(NCCCCCCN(CCCl)CCCl)c2c1
IC50: 60 nM

Structure (SMILES): CCN(CCCl)CCNc1c2ccccc2nc2ccc(OC)cc12
IC50: 1100 nM

Structure (SMILES): CCN(CCCl)CCCNc1c2ccccc2nc2ccc(OC)cc12
IC50: 370 nM

Structure (SMILES): CCN(CCCl)CCCCNc1c2ccccc2nc2ccc(OC)cc12
IC50: 250 nM
